Experimental data reported in ChEMBL document CHEMBL4346654 (Eur J Med Chem, 2019).
In brackets after ≈: the same amount, converted by molar mass.

Legend:
Type in all cases: functional
Staphylococcus aureus [1] = assay: Antibacterial activity against MLS-resistant Staphylococcus aureus PU 32 expressing inducible ermA gene assessed as reduction in microbial growth by CLSI based two-fold broth dilution method
Streptococcus pneumoniae [2] = assay: Antibacterial activity against erythromycin-susceptible Streptococcus pneumoniae ATCC49619 assessed as reduction in microbial growth by CLSI based two-fold broth dilution method
Streptococcus pneumoniae [3] = assay: Bactericidal activity against erythromycin-susceptible Streptococcus pneumoniae ATCC49619 pretreated followed by subculture in absence of compound measured after 24 hrs
Summary of the method: (§1)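 Isolates were identified by 16S rDNA sequencing. MIC was determined by CLSI-recommended two-fold broth dilution. For MBC, samples from 1–8 fold MIC were transferred to culture medium and subcultured for 24 h without antibiotic.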

Haemophilus influenzae [4] = assay: Antibacterial activity against azithromycin-susceptible Haemophilus influenzae ATCC 49247 assessed as reduction in microbial growth by CLSI based two-fold broth dilution method
Streptococcus pneumoniae [5] = assay: Selectivity ratio of MBC to MIC for erythromycin-susceptible Streptococcus pneumoniae ATCC49619; summary of the method: as §1
Streptococcus pneumoniae [6] = assay: Antibacterial activity against Streptococcus pneumoniae 07P390 expressing constitutive ermB gene assessed as reduction in microbial growth by CLSI based two-fold broth dilution method
Streptococcus pneumoniae [7] = assay: Antibacterial activity against penicillin-susceptible Streptococcus pneumoniae PU 09 expressing mef gene assessed as reduction in microbial growth by CLSI based two-fold broth dilution method
Streptococcus pneumoniae [8] = assay: Bactericidal activity against penicillin-susceptible Streptococcus pneumoniae PU 09 expressing mef gene pretreated followed by subculture in absence of compound measured after 24 hrs; summary of the method: as §1
Streptococcus pneumoniae [9] = assay: Selectivity ratio of MBC to MIC for penicillin-susceptible Streptococcus pneumoniae PU 09 expressing mef gene; summary of the method: as §1
Streptococcus pneumoniae [10] = assay: Bactericidal activity against Streptococcus pneumoniae 07P390 expressing constitutive ermB gene pretreated followed by subculture in absence of compound measured after 24 hrs; summary of the method: as §1
Streptococcus pneumoniae [11] = assay: Selectivity ratio of MBC to MIC for Streptococcus pneumoniae 07P390 expressing constitutive ermB gene; summary of the method: as §1
Haemophilus influenzae [12] = assay: Bactericidal activity against azithromycin-susceptible Haemophilus influenzae ATCC 49247 pretreated followed by subculture in absence of compound measured after 24 hrs; summary of the method: as §1
Haemophilus influenzae [13] = assay: Selectivity ratio of MBC to MIC for azithromycin-susceptible Haemophilus influenzae ATCC 49247; summary of the method: as §1
Streptococcus pyogenes [14] = assay: Antibacterial activity against MLS-resistant Streptococcus pyogenes 01-968 expressing inducible ermB gene assessed as reduction in microbial growth by CLSI based two-fold broth dilution method
Streptococcus pyogenes [15] = assay: Bactericidal activity against MLS-resistant Streptococcus pyogenes 01-968 expressing inducible ermB gene pretreated followed by subculture in absence of compound measured after 24 hrs
Summary of the method: (§2)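 MBC assay. Following MIC determination by CLSI standard two-fold broth dilution, samples at 1–8 fold MIC were transferred to fresh culture medium. They were subcultured for 24 h without antibiotic. Isolates were identified by 16S rDNA sequencing. S. aureus ATCC 29213 was used as a control strain.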

Streptococcus pyogenes [16] = assay: Selectivity ratio of MBC to MIC for MLS-resistant Streptococcus pyogenes 01-968 expressing inducible ermB gene
Summary of the method: (§3)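 MBC/MIC ratio. MIC was measured by CLSI standard two-fold broth dilution. MBC was measured by transferring samples at 1–8 fold MIC to culture medium and subculturing for 24 h without antibiotic. Isolates were identified by 16S rDNA sequencing.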

Staphylococcus aureus [17] = assay: Bactericidal activity against MLS/methicillin-resistant Staphylococcus aureus PU 32 expressing inducible ermA gene pretreated followed by subculture in absence of compound measured after 24 hrs; summary of the method: as §2
Staphylococcus aureus [18] = assay: Selectivity ratio of MBC to MIC for MLS/methicillin-resistant Staphylococcus aureus PU 32 expressing inducible ermA gene; summary of the method: as §3
Staphylococcus aureus [19] = assay: Antibacterial activity against MLS-resistant Staphylococcus aureus PU 20 expressing constitutive ermC gene assessed as reduction in microbial growth by CLSI based two-fold broth dilution method
Staphylococcus aureus [20] = assay: Bactericidal activity against MLS-resistant Staphylococcus aureus PU 20 expressing constitutive ermC gene pretreated followed by subculture in absence of compound measured after 24 hrs; summary of the method: as §2
Streptococcus pyogenes [21] = assay: Bactericidal activity against MLS-resistant Streptococcus pyogenes 12-206 expressing constitutive ermA gene pretreated followed by subculture in absence of compound measured after 24 hrs; summary of the method: as §2
Streptococcus pyogenes [22] = assay: Bactericidal activity against Streptococcus pyogenes 12-207 expressing mef gene pretreated followed by subculture in absence of compound measured after 24 hrs; summary of the method: as §1

SMILES | MIC (Staphylococcus aureus [1]) | MIC (Streptococcus pneumoniae [2]) | MBC (Streptococcus pneumoniae [3]) | MIC (Haemophilus influenzae [4]) | Selectivity ratio (Streptococcus pneumoniae [5]) | MIC (Streptococcus pneumoniae [6]) | MIC (Streptococcus pneumoniae [7]) | MBC (Streptococcus pneumoniae [8]) | Selectivity ratio (Streptococcus pneumoniae [9]) | MBC (Streptococcus pneumoniae [10]) | Selectivity ratio (Streptococcus pneumoniae [11]) | MBC (Haemophilus influenzae [12]) | Selectivity ratio (Haemophilus influenzae [13]) | MIC (Streptococcus pyogenes [14]) | MBC (Streptococcus pyogenes [15]) | Selectivity ratio (Streptococcus pyogenes [16]) | MBC (Staphylococcus aureus [17]) | Selectivity ratio (Staphylococcus aureus [18]) | MIC (Staphylococcus aureus [19]) | MBC (Staphylococcus aureus [20]) | other results
CC[C@H]1OC(=O)[C@@](C)(F)C(=O)[C@H](C)[C@@H](O[C@@H]2O[C@H](C)C[C@H](N(C)C)[C@H]2O)[C@](C)(OC/C=C/c2ccc3[nH]cc(C(=O)O)c(=O)c3c2)C[C@@H](C)/C(=N\OC)[C@H](C)[C@H]2OC(=O)O[C@@]21C | 0.5 µg/mL | 0.062 µg/mL | 0.062 µg/mL (≈ 0.0709 µM) | 8 µg/mL | 1 | 0.5 µg/mL | 2 µg/mL | 4 µg/mL (≈ 4.58 µM) | 2 | 4 µg/mL (≈ 4.58 µM) | 8 | 16 µg/mL (≈ 18.3 µM) | 2 | 0.031 µg/mL | 0.062 µg/mL (≈ 0.0709 µM) | 2 | 2 µg/mL (≈ 2.29 µM) | 4 | > 256 µg/mL | – | –
CC[C@H]1OC(=O)[C@@](C)(F)C(=O)[C@H](C)[C@@H](O[C@@H]2O[C@H](C)C[C@H](N(C)C)[C@H]2O)[C@](C)(OC)C[C@@H](C)/C(=N\OC/C=C/c2ccc3[nH]ccc(=O)c3c2)[C@H](C)[C@H]2OC(=O)O[C@@]21C | 1 µg/mL | 0.125 µg/mL | 0.5 µg/mL (≈ 0.602 µM) | 16 µg/mL | 4 | 16 µg/mL | 4 µg/mL | 8 µg/mL (≈ 9.64 µM) | 2 | 32 µg/mL (≈ 38.6 µM) | 2 | 32 µg/mL (≈ 38.6 µM) | 2 | 0.062 µg/mL | > 0.5 µg/mL | >8 | > 8 µg/mL | >8 | 256 µg/mL | > 256 µg/mL | –
CC[C@H]1OC(=O)[C@@](C)(F)C(=O)[C@H](C)[C@@H](O[C@@H]2O[C@H](C)C[C@H](N(C)C)[C@H]2O)[C@](C)(OC/C=C/c2ccc3[nH]ccc(=O)c3c2)C[C@@H](C)/C(=N\OC)[C@H](C)[C@H]2OC(=O)O[C@@]21C | 1 µg/mL | 0.062 µg/mL | 0.062 µg/mL (≈ 0.0747 µM) | 8 µg/mL | 1 | 0.25 µg/mL | 2 µg/mL | 4 µg/mL (≈ 4.82 µM) | 2 | 1 µg/mL (≈ 1.2 µM) | 4 | 16 µg/mL (≈ 19.3 µM) | 2 | 0.125 µg/mL | 1 µg/mL (≈ 1.2 µM) | 8 | 8 µg/mL (≈ 9.64 µM) | 8 | 256 µg/mL | > 256 µg/mL | –
CC[C@H]1OC(=O)[C@@](C)(F)C(=O)[C@H](C)[C@@H](O[C@@H]2O[C@H](C)C[C@H](N(C)C)[C@H]2O)[C@](C)(OC/C=C/c2cncc(C(N)=O)c2)C[C@@H](C)/C(=N\OC)[C@H](C)[C@H]2OC(=O)O[C@@]21C | 0.125 µg/mL | 0.062 µg/mL | 0.125 µg/mL (≈ 0.155 µM) | 4 µg/mL | 2 | 0.5 µg/mL | 2 µg/mL | 8 µg/mL (≈ 9.91 µM) | 4 | 4 µg/mL (≈ 4.96 µM) | 8 | 8 µg/mL (≈ 9.91 µM) | 2 | 0.031 µg/mL | > 0.25 µg/mL | >8 | > 1 µg/mL | >8 | > 256 µg/mL | – | –
CC[C@H]1OC(=O)[C@@](C)(F)C(=O)[C@H](C)[C@@H](O[C@@H]2O[C@H](C)C[C@H](N(C)C)[C@H]2O)[C@](C)(OC)C[C@@H](C)/C(=N\OC/C=C/c2ccc3[nH]cc(C(=O)O)c(=O)c3c2)[C@H](C)[C@H]2OC(=O)O[C@@]21C | 2 µg/mL | 0.125 µg/mL | 0.125 µg/mL (≈ 0.143 µM) | 32 µg/mL | 1 | 4 µg/mL | 2 µg/mL | 4 µg/mL (≈ 4.58 µM) | 2 | 16 µg/mL (≈ 18.3 µM) | 4 | 32 µg/mL (≈ 36.6 µM) | 1 | 0.016 µg/mL | > 0.125 µg/mL | >8 | 16 µg/mL (≈ 18.3 µM) | 8 | 256 µg/mL | > 256 µg/mL | –
CC[C@H]1OC(=O)[C@@](C)(F)C(=O)[C@H](C)[C@@H](O[C@@H]2O[C@H](C)C[C@H](N(C)C)[C@H]2O)[C@](C)(OC)C[C@@H](C)/C(=N\OCC#Cc2ccc3[nH]ccc(=O)c3c2)[C@H](C)[C@H]2OC(=O)O[C@@]21C | 1 µg/mL | 0.062 µg/mL | 0.125 µg/mL (≈ 0.151 µM) | 16 µg/mL | 2 | 16 µg/mL | 4 µg/mL | 4 µg/mL (≈ 4.83 µM) | 1 | 32 µg/mL (≈ 38.6 µM) | 2 | 16 µg/mL (≈ 19.3 µM) | 1 | ≤ 0.008 µg/mL | > 0.062 µg/mL | >8 | 8 µg/mL (≈ 9.66 µM) | 8 | 256 µg/mL | > 256 µg/mL | –
CC[C@H]1OC(=O)[C@@](C)(F)C(=O)[C@H](C)[C@@H](O[C@@H]2O[C@H](C)C[C@H](N(C)C)[C@H]2O)[C@](C)(OC/C=C/c2ccc3ncc(C(=O)O)cc3c2)C[C@@H](C)/C(=N\OC)[C@H](C)[C@H]2OC(=O)O[C@@]21C | 0.062 µg/mL | 0.031 µg/mL | 0.062 µg/mL (≈ 0.0723 µM) | 4 µg/mL | 2 | 0.5 µg/mL | 8 µg/mL | 16 µg/mL (≈ 18.6 µM) | 2 | 4 µg/mL (≈ 4.66 µM) | 8 | 8 µg/mL (≈ 9.32 µM) | 2 | ≤ 0.008 µg/mL | > 0.062 µg/mL | >8 | 0.5 µg/mL (≈ 0.583 µM) | 8 | > 256 µg/mL | – | –
O=C(O)c1cn(C2CC2)c2cc(N3CCNCC3)c(F)cc2c1=O [CIPROFLOXACIN] | – | – | 2 µg/mL (≈ 6.04 µM) | – | – | – | – | 4 µg/mL (≈ 12.1 µM) | – | 4 µg/mL (≈ 12.1 µM) | – | 0.004 to 0.008 µg/mL (≈ 0.0121 to 0.0241 µM) | – | – | 0.5 to 2 µg/mL (≈ 1.51 to 6.04 µM) | – | > 256 µg/mL | – | – | > 256 µg/mL | MBC (Streptococcus pyogenes [21]): > 1 µg/mL; MBC (Streptococcus pyogenes [22]): 2 µg/mL (≈ 6.04 µM)
